Experimental data as given in ChEMBL document CHEMBL1141435, “Serinocyclins A and B, cyclic heptapeptides from Metarhizium anisopliae” (J Nat Prod, 2007).

How the values were obtained:
Bacillus cereus = test: Antibacterial activity against Bacillus cereus at 10 ug/disc after 48 hrs by disc diffusion assay; type: functional; conditions: read-out: IZ
Summary of the method: (§1)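 Target strains grown on nutrient agar plates (9 cm), each spread with 0.6 mL of a 24 h nutrient broth culture and dried 1 h. Samples went onto 7 mm filter paper disks in 10 µL MeOH and were air-dried 1 h before placement. Inhibition zones were checked every 24 h for 4 days. Tetracycline at 10 µg/disk was the positive control, MeOH and formic acid at 10 µL/disk the negatives.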

Botrytis = test: Antifungal activity against Botrytis cinerea at 10 ug/disc after 48 hrs by disc diffusion assay; type: functional; conditions: read-out: IZ
Summary of the method: (§2)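 Fungal targets grown on potato dextrose agar plates (9 cm), each spread with 0.6 mL of a conidial suspension (ca. 1 × 10^6 conidia/mL H2O) and dried 1 h. Samples went onto 7 mm filter paper disks in 10 µL MeOH, air-dried 1 h, then placed on the plates. Inhibition zones were read every 24 h for 4 days. Filipin at 10 µg/disk was the positive control, MeOH and formic acid at 10 µL/disk the negatives.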

Escherichia coli = test: Antibacterial activity against Escherichia coli at 10 ug/disc after 48 hrs by disc diffusion assay; type: functional; conditions: read-out: IZ; summary of the method: as §1
Beauveria bassiana = test: Antifungal activity against Beauveria bassiana at 10 ug/disc after 48 hrs by disc diffusion assay; type: functional; conditions: read-out: IZ; summary of the method: as §2
Saccharomyces cerevisiae = test: Antifungal activity against Saccharomyces cerevisiae at 10 ug/disc after 48 hrs by disc diffusion assay; type: functional; conditions: read-out: IZ
Summary of the method: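 Yeast grown on 1% yeast extract, 2% peptone, 1.5% agar with either 2% dextrose or 2% glycerol. Plates were spread with 0.5 mL of a suspension in H2O adjusted to OD600 0.5 and dried 1 h. Samples went onto 7 mm paper disks in 10 µL MeOH, air-dried 1 h. Zones were read every 24 h for 4 days. Filipin at 10 µg/disk was the positive control, MeOH and formic acid the negatives.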

Colletotrichum = test: Antifungal activity against Colletotrichum acutatum at 10 ug/disc after 48 hrs by disc diffusion assay; type: functional; conditions: read-out: IZ; summary of the method: as §2
Aedes aegypti = test: Induction of locomotory deffect in Aedes aegypti Rockefeller larvae after 24 hrs; type: functional, organism-based
Summary of the method: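 Eggs hatched under vacuum for 30 min and larvae kept at 25 °C in tap water with liver powder suspension. At 24 h posthatch, 7–11 larvae per well of a 24-well plate were placed in 0.9 mL food/water. Treatments were added in 100 µL distilled water, and effects were scored 24 h later.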

| Compound | zone of inhibition at 10 µg/disc (Bacillus cereus) [mm] | zone of inhibition at 10 µg/disc (Botrytis) [mm] | zone of inhibition at 10 µg/disc (Escherichia coli) [mm] | zone of inhibition at 10 µg/disc (Beauveria bassiana) [mm] | zone of inhibition at 10 µg/disc (Saccharomyces cerevisiae) [mm] | zone of inhibition at 10 µg/disc (Colletotrichum) [mm] | EC50 (Aedes aegypti) [ppm] |
| --- | --- | --- | --- | --- | --- | --- | --- |
| CCCCC[C@@H](O)[C@H]1C(=O)O[C@H](C)[C@@H](O)/C=C/C=C/C=C/C=C/C=C(\C)[C@@H](O)C[C@H](O)C[C@H](O)C[C@H](O)C[C@H](O)C[C@H](O)C[C@@H]1O [FILIPIN] | > 5 | > 5 | > 5 | > 5 | > 5 | > 5 |  |
| NCC[C@H](O)C[C@H]1NC(=O)[C@H](CO)NC(=O)[C@@H]2C[C@@H](O)CN2C(=O)C2(CC2)NC(=O)[C@H](CO)NC(=O)[C@@H](CO)NC(=O)CCNC1=O [SERINOCYCLIN A] |  |  |  |  |  |  | 59 |
| CN(C)[C@@H]1C(O)=C(C(N)=O)C(=O)[C@@]2(O)C(O)=C3C(=O)c4c(O)cccc4[C@@](C)(O)[C@H]3C[C@@H]12 [TETRACYCLINE] | > 5 | > 5 | > 5 | > 5 | > 5 | > 5 |  |
